ChEMBL document CHEMBL1155155, “Single-dose pharmacokinetics of intravenous itraconazole and hydroxypropyl-beta-cyclodextrin in infants, children, and adolescents” (Antimicrob Agents Chemother, 2007)

Legend:
[1] = Cmax in human at risk for fungal infection at 2.5 mg/kg, iv in 0.1 g/kg hydroxypropyl-beta-cyclodextrin administered as single dose; assay type: ADME, organism-based; design: dose 2.5 mg/kg, route intravenous; conditions: in vivo
How it was run: (§1)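 Single 1-h IV infusion. Plasma sampled from the contralateral limb predose and at 1–120 h (>2 y) or 1–96 h (<2 y). Itraconazole was extracted with internal standard and quantified by C18 HPLC with UV 263 nm detection, linear range 2–2,000 ng/ml. Noncompartmental analysis: Cmax by inspection, AUC0-24 by trapezoidal rule, AUC extrapolated via λz, CL and Vz from AUC0-∞.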

[2] = system: Homo sapiens; assay: Tmax in children of >6-12 yrs age at risk for fungal infection assessed as hydroxyitraconazole level at 2.5 mg/kg, iv in 0.1 g/kg hydroxypropyl-beta-cyclodextrin administered as single dose; assay type: ADME, organism-based; design: dose 2.5 mg/kg, route intravenous; conditions: in vivo
How it was run: (§2)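 Single 1-h constant-rate IV infusion. Venous plasma sampled predose and to 120 h (>2 y) or 96 h (<2 y), then stored at –20°C. Hydroxyitraconazole was measured by borate/isoamylalcohol-heptane extraction, HCl back-extraction, C18 HPLC and UV 263 nm, with a linear range of 5–5,000 ng/ml. Noncompartmental analysis: Cmax and tmax by inspection, AUC0-24 by trapezoidal rule.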

[3] = Apparent volume of distribution in children of >6-12 yrs age at risk for fungal infection at 2.5 mg/kg, iv in 0.1 g/kg hydroxypropyl-beta-cyclodextrin administered as single dose; assay type: ADME, organism-based; design: dose 2.5 mg/kg, route intravenous; conditions: human, in vivo; how it was run: as §1
[4] = Half life in children of >6-12 yrs age at risk for fungal infection at 2.5 mg/kg, iv in 0.1 g/kg hydroxypropyl-beta-cyclodextrin administered as single dose; assay type: ADME, organism-based; design: dose 2.5 mg/kg, route intravenous; conditions: human, in vivo; how it was run: as §1
[5] = Apparent volume of distribution in adolescents of >12-16 yrs age at risk for fungal infection at 2.5 mg/kg, iv in 0.1 g/kg hydroxypropyl-beta-cyclodextrin administered as single dose; assay type: ADME, organism-based; design: dose 2.5 mg/kg, route intravenous; conditions: human, in vivo; how it was run: as §1
[6] = system: Homo sapiens; assay: Half life in children of >2-6 yrs age at risk for fungal infection assessed as hydroxyitraconazole level at 2.5 mg/kg, iv in 0.1 g/kg hydroxypropyl-beta-cyclodextrin administered as single dose; assay type: ADME, organism-based; design: dose 2.5 mg/kg, route intravenous; conditions: in vivo; how it was run: as §2
[7] = system: Homo sapiens; assay: Cmax in children of >2-6 yrs age at risk for fungal infection assessed as hydroxyitraconazole level at 2.5 mg/kg, iv in 0.1 g/kg hydroxypropyl-beta-cyclodextrin administered as single dose; assay type: ADME, organism-based; design: dose 2.5 mg/kg, route intravenous; conditions: in vivo
How it was run: (§3)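 Single constant-rate IV infusion over 1 h. Heparinised venous plasma was drawn predose and at 1–120 h (>2 yr) or 1–96 h (<2 yr, randomised to the itraconazole/metabolite arm), then stored at –20°C. Analysis used borate-buffered liquid-liquid extraction with internal standard, C18 HPLC and UV detection at 263 nm, linear 5–5,000 ng/ml. Individual Cmax was read by visual inspection, noncompartmental.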

[8] = AUC (0 to 24 hrs) in infants of 0.6-2 yrs age at risk for fungal infection at 2.5 mg/kg, iv in 0.1 g/kg hydroxypropyl-beta-cyclodextrin administered as single dose; assay type: ADME, organism-based; design: time < 24 hr, dose 2.5 mg/kg, route intravenous; conditions: human, plasma; how it was run: as §1
[9] = Cmax in children of >2-6 yrs age at risk for fungal infection at 2.5 mg/kg, iv in 0.1 g/kg hydroxypropyl-beta-cyclodextrin administered as single dose; assay type: ADME, organism-based; design: dose 2.5 mg/kg, route intravenous; conditions: human, in vivo; how it was run: as §1
[10] = system: Homo sapiens; assay: Half life in infants of 0.6-2 yrs age at risk for fungal infection assessed as hydroxyitraconazole level at 2.5 mg/kg, iv in 0.1 g/kg hydroxypropyl-beta-cyclodextrin administered as single dose; assay type: ADME, organism-based; design: dose 2.5 mg/kg, route intravenous; conditions: in vivo; how it was run: as §2
[11] = system: Homo sapiens; assay: AUC (0 to 24 hrs) in infants of 0.6-2 yrs age at risk for fungal infection assessed as hydroxyitraconazole level at 2.5 mg/kg, iv in 0.1 g/kg hydroxypropyl-beta-cyclodextrin administered as single dose; assay type: ADME, organism-based, Plasma; design: time < 24 hr, dose 2.5 mg/kg, route intravenous; conditions: in vivo; how it was run: as §2
[12] = Apparent volume of distribution in human at risk for fungal infection at 2.5 mg/kg, iv in 0.1 g/kg hydroxypropyl-beta-cyclodextrin administered as single dose; assay type: ADME, organism-based; design: dose 2.5 mg/kg, route intravenous; conditions: in vivo; how it was run: as §1
[13] = system: Homo sapiens; assay: Cmax in children of >6-12 yrs age at risk for fungal infection assessed as hydroxyitraconazole level at 2.5 mg/kg, iv in 0.1 g/kg hydroxypropyl-beta-cyclodextrin administered as single dose; assay type: ADME, organism-based; design: dose 2.5 mg/kg, route intravenous; conditions: in vivo; how it was run: as §3
[14] = system: Homo sapiens; assay: Cmax in adolescents of >12-16 yrs age at risk for fungal infection assessed as hydroxyitraconazole level at 2.5 mg/kg, iv in 0.1 g/kg hydroxypropyl-beta-cyclodextrin administered as single dose; assay type: ADME, organism-based; design: dose 2.5 mg/kg, route intravenous; conditions: in vivo; how it was run: as §2
[15] = Half life in children of >2-6 yrs age at risk for fungal infection at 2.5 mg/kg, iv in 0.1 g/kg hydroxypropyl-beta-cyclodextrin administered as single dose; assay type: ADME, organism-based; design: dose 2.5 mg/kg, route intravenous; conditions: human, in vivo; how it was run: as §1
[16] = system: Homo sapiens; assay: Tmax in children of >2-6 yrs age at risk for fungal infection assessed as hydroxyitraconazole level at 2.5 mg/kg, iv in 0.1 g/kg hydroxypropyl-beta-cyclodextrin administered as single dose; assay type: ADME, organism-based; design: dose 2.5 mg/kg, route intravenous; conditions: in vivo; how it was run: as §2
[17] = Cmax in children of >6-12 yrs age at risk for fungal infection at 2.5 mg/kg, iv in 0.1 g/kg hydroxypropyl-beta-cyclodextrin administered as single dose; assay type: ADME, organism-based; design: dose 2.5 mg/kg, route intravenous; conditions: human, in vivo; how it was run: as §1
[18] = system: Homo sapiens; assay: AUC (0 to 24 hrs) in children of >2-6 yrs age at risk for fungal infection assessed as hydroxyitraconazole level at 2.5 mg/kg, iv in 0.1 g/kg hydroxypropyl-beta-cyclodextrin administered as single dose; assay type: ADME, organism-based, Plasma; design: time < 24 hr, dose 2.5 mg/kg, route intravenous; conditions: in vivo; how it was run: as §2
[19] = system: Homo sapiens; assay: Cmax in infants of 0.6-2 yrs age at risk for fungal infection assessed as hydroxyitraconazole level at 2.5 mg/kg, iv in 0.1 g/kg hydroxypropyl-beta-cyclodextrin administered as single dose; assay type: ADME, organism-based; design: dose 2.5 mg/kg, route intravenous; conditions: in vivo; how it was run: as §3
[20] = AUC (0 to 24 hrs) in human at risk for fungal infection at 2.5 mg/kg, iv in 0.1 g/kg hydroxypropyl-beta-cyclodextrin administered as single dose; assay type: ADME, organism-based; design: time < 24 hr, dose 2.5 mg/kg, route intravenous; conditions: plasma; how it was run: as §1
[21] = Apparent volume of distribution in infants of 0.6-2 yrs age at risk for fungal infection at 2.5 mg/kg, iv in 0.1 g/kg hydroxypropyl-beta-cyclodextrin administered as single dose; assay type: ADME, organism-based; design: dose 2.5 mg/kg, route intravenous; conditions: human, in vivo; how it was run: as §1
[22] = AUC (0 to 24 hrs) in children of >6-12 yrs age at risk for fungal infection at 2.5 mg/kg, iv in 0.1 g/kg hydroxypropyl-beta-cyclodextrin administered as single dose; assay type: ADME, organism-based; design: time < 24 hr, dose 2.5 mg/kg, route intravenous; conditions: human, plasma; how it was run: as §1

Cmax [1]: 1020 ng/mL
Tmax [2]: 1.7 h
Vd [3]: 13.9 L/kg
half-life [4]: 17.2 h
Vd [5]: 28.5 L/kg
t1/2 [6]: 12.7 h
Cmax [7]: 299 ng/mL
AUC(0-t) at 24 h [8]: 2120 ng·h/mL
Cmax [9]: 1550 ng/mL
t1/2 [10]: 16.6 h
AUC [11]: 4155 ng·h/mL
Vd [12]: 18.5 L/kg
Cmax [13]: 277 ng/mL
Cmax [14]: 321 ng/mL
half-life [15]: 14 h
Tmax [16]: 2.9 h
Cmax [17]: 785 ng/mL
AUC [18]: 4249 ng·h/mL
Cmax [19]: 265 ng/mL
AUC(0-t) at 24 h [20]: 4920 ng·h/mL
Vd [21]: 23.6 L/kg
AUC(0-t) at 24 h [22]: 3760 ng·h/mL
Structure (SMILES): CCC(C)n1ncn(-c2ccc(N3CCN(c4ccc(OCC5COC(Cn6cncn6)(c6ccc(Cl)cc6Cl)O5)cc4)CC3)cc2)c1=O (configuration not stated) [ITRACONAZOLE]
